Test results reported in ChEMBL document CHEMBL1221386, “Synthesis and pharmacological evaluation of 3-aryl-3-azolylpropan-1-amines as selective triple serotonin/norepinephrine/dopamine reuptake inhibitors” (Bioorg Med Chem Lett, 2010).

What was measured:
[1] = target: T1, Sodium-dependent noradrenaline transporter (Homo sapiens, UniProt P23975); experiment: Inhibition of norepinephrine reuptake at human NET expressed in MDCK cells at 100 nM
[2] = target: T2, Sodium-dependent dopamine transporter (Homo sapiens, UniProt Q01959); experiment: Inhibition of dopamine reuptake at human dopamine transporter expressed in CHO cells at 100 nM
[3] = target: Sodium-dependent serotonin transporter (Rattus norvegicus) (UniProt P31652); experiment: Displacement of [3H]paroxetine from SERT in rat cerebral cortex at 100 nM
[4] = target: T3, Sodium-dependent serotonin transporter (Homo sapiens, UniProt P31645); experiment: Inhibition of serotonin reuptake at human SERT expressed in HEK293 cells at 100 nM
Target sequence in this assay (P31645 whole entry, looked up): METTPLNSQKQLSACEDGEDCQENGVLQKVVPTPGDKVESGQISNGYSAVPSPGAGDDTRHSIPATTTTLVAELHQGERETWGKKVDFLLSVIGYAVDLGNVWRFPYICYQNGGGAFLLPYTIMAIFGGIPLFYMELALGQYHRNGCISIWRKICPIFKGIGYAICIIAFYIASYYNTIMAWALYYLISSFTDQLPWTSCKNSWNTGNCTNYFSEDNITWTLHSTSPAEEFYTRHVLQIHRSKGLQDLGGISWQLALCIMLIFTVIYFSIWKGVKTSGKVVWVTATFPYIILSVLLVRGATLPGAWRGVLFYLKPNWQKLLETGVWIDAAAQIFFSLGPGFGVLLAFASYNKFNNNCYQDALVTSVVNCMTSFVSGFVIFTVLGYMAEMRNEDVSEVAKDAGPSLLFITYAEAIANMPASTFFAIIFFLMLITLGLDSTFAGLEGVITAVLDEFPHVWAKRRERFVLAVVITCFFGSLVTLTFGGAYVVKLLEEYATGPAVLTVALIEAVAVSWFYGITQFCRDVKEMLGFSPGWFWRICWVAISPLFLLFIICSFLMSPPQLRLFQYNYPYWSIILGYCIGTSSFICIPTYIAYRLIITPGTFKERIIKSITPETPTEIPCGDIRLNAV

[5] = Half life in rat liver microsomes; type: ADME, Microsome
In short: (§1)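 Metabolic stability in human or rat liver microsomes. Half-lives measurable up to 60 min.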

[6] = target: T2, Sodium-dependent dopamine transporter; experiment: Inhibition of dopamine reuptake at human dopamine transporter expressed in CHO cells; type: cell-based
In short: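 CHO-K1 cells stably expressing human DAT, assayed for [3H]DA uptake in duplicate. Nomifensine served as standard. IC50 determined.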

[7] = target: Sodium-dependent serotonin transporter (Rattus norvegicus) (UniProt P31652); experiment: Displacement of [3H]paroxetine from SERT in rat cerebral cortex at 1 uM; type: tissue-based
In short: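 Competition binding against 2 nM [3H]paroxetine on freshly prepared rat frontal cortex membranes, homogenized and centrifuged twice at 20,000g, then resuspended in incubation buffer. Tris–HCl pH 7.4 buffer with NaCl and 5 mM KCl. Incubation 2 h at 25 °C, run in triplicate. Nonspecific binding defined with citalopram. Read-out is percent inhibition at 1 µM.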

Mus musculus [8] = experiment: Antidepressant activity in mouse assessed as reduction of mobility time by forced swimming test at 30 mg/kg, ip; design: scale not given: the % may be the effect or the level left; conditions: route intraperitoneal
[9] = target: T1, Sodium-dependent noradrenaline transporter; experiment: Inhibition of norepinephrine reuptake at human NET expressed in MDCK cells; type: cell-based
[10] = Half life in human liver microsomes; type: ADME, Microsome
In short: as §1

[11] = target: T3, Sodium-dependent serotonin transporter; experiment: Inhibition of serotonin reuptake at human SERT expressed in HEK293 cells; type: cell-based
Target sequence in this assay (P31645 whole entry): as the sequence (P31645 whole entry, looked up) above

Mus musculus [12] = experiment: Antidepressant activity in mouse assessed as reduction of mobility time at 5 mg/kg, po by tail suspension test; type: functional; design: scale not given: the % may be the effect or the level left
In short: (§2)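 Mouse tail suspension test with oral dose–response. Read-out is immobility time, reported as % reduction of immobility. Minimal effective dose is the lowest dose giving p <0.05. Doses are in mg/kg.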

Mus musculus [13] = experiment: Potentiation of […]-induced serotonin syndrome like behavior in mouse at 30 mg/kg, po; type: functional
In short: (§3)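 Mice, oral dosing. For serotonin potentiation, 5-hydroxytryptophan (5-HTP, serotonin precursor) is given to induce serotonin syndrome-like head twitch/stereotypy counts. Response is expressed as % potentiation relative to control group (0%). Minimal effective dose is the lowest dose reaching p <0.05. Doses are in mg/kg.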

Mus musculus [14] = experiment: Anxiolytic activity in mouse assessed as inhibition of marble buried at 30 mg/kg, ip by marble burying test; type: functional; conditions: route intraperitoneal
Mus musculus [15] = experiment: Antidepressant activity in po dosed mouse assessed as reduction of mobility time by tail suspension test; type: functional; conditions: read-out: MED
In short: as §2

Mus musculus [16] = experiment: Antidepressant activity in mouse assessed as reduction of mobility time by forced swimming test at 10 mg/kg, po; type: functional; design: scale not given: the % may be the effect or the level left
In short: (§4)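 Mouse forced swimming test with oral dosing. Read-out is immobility time, expressed as % reduction of immobility. Minimal effective dose is the lowest dose with p <0.05. ED50 is given with 95% confidence limits. Doses are in mg/kg.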

Mus musculus [17] = experiment: Antidepressant activity in mouse assessed as change in locomotion at 60 mg/kg, po; type: functional
Mus musculus [18] = experiment: Potentiation of […]-induced serotonin syndrome like behavior in po dosed mouse; type: functional; conditions: read-out: MED
In short: as §3

Mus musculus [19] = experiment: Antidepressant activity in mouse assessed as change in locomotion at 90 mg/kg, po; type: functional
Mus musculus [20] = experiment: Antidepressant activity in mouse assessed as change in locomotion at 30 mg/kg, po; type: functional
Mus musculus [21] = experiment: Antidepressant activity in po dosed mouse assessed as reduction of mobility time by forced swimming test; type: functional; conditions: for minimal effective dose: read-out: MED
In short: as §4

Mus musculus [22] = experiment: Analgesic activity in mouse assessed as reduction of acetic acid-induced writhing at 30 mg/kg
Mus musculus [23] = experiment: Anxiolytic activity in mouse assessed as inhibition of marble buried at 10 mg/kg, ip by marble burying test; type: functional; conditions: route intraperitoneal
Mus musculus [24] = experiment: Potentiation of […]-induced serotonin syndrome like behavior in mouse at 10 mg/kg, po; type: functional
In short: as §3

Mus musculus [25] = experiment: Antidepressant activity in mouse assessed as reduction of mobility time at 7 mg/kg, po by tail suspension test; type: functional; design: scale not given: the % may be the effect or the level left
In short: as §2

Sodium-dependent serotonin transporter (Rattus norvegicus), sequence (P31652 whole entry): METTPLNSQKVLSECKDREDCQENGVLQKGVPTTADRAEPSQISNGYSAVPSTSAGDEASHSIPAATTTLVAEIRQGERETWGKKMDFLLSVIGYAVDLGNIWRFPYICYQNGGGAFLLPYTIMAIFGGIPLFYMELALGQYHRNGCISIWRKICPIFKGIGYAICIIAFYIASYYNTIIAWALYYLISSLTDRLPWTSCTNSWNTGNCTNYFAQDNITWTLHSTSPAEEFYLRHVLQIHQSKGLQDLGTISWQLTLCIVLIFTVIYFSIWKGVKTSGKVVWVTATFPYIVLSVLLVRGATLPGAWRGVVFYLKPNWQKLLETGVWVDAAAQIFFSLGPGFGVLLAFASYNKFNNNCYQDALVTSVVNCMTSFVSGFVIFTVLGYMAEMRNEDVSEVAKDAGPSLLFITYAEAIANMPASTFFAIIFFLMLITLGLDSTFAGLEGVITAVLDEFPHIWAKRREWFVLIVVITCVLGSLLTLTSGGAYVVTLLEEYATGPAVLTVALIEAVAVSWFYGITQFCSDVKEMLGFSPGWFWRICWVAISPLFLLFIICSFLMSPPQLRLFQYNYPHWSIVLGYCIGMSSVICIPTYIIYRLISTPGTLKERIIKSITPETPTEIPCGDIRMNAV
T2 sequence (Q01959 whole entry): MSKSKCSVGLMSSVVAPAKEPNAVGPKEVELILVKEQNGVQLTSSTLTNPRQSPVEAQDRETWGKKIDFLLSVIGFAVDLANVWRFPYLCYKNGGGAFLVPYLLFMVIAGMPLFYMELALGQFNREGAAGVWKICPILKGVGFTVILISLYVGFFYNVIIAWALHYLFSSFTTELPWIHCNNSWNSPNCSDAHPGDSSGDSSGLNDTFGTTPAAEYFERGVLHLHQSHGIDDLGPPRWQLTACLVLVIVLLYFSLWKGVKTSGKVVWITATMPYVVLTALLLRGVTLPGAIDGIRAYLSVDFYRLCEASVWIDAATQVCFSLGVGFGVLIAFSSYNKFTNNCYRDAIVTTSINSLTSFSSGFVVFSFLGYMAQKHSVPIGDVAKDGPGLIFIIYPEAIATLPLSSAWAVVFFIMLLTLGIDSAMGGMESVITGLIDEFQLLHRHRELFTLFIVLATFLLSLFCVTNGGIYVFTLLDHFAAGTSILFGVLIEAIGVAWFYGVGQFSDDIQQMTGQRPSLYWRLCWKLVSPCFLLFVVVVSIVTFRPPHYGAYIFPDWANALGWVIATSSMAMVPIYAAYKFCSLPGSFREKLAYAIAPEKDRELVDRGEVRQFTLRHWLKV
T1 sequence (P23975 whole entry): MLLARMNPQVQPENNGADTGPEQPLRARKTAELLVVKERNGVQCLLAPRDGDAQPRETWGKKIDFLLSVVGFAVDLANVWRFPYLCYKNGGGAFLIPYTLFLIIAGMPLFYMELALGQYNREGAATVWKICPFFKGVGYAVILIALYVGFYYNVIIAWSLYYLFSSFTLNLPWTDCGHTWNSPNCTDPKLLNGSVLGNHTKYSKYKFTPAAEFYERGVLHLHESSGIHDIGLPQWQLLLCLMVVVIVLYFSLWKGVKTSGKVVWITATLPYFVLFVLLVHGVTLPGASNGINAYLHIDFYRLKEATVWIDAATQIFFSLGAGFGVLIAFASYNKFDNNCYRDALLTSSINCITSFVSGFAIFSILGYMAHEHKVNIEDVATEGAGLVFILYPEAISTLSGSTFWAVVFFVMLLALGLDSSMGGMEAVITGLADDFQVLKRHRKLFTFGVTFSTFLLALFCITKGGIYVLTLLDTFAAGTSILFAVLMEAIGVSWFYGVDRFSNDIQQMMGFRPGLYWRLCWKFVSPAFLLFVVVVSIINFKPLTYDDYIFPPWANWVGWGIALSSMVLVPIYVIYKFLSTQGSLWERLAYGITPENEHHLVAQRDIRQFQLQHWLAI

SMILES	inhibition [1] [%]	inhibition [2] [%]	inhibition [3] [%]	inhibition [4] [%]	inhibition [7] [%]	also measured
CNCC[C@@H](c1ccc2ccccc2c1)n1nnc(C)n1	79	7	60.2	82	–	–
CNCC[C@H](c1ccc(Cl)c(Cl)c1)n1nnc(C)n1	–	–	20	–	–	–
CNCC[C@H](c1ccc2ccccc2c1)n1nnc(C)n1	37	3	34.5	23	–	–
CN(C)CCC(c1ccc2ccccc2c1)n1ncnn1 (racemic)	30	20	–	41	85.1	half-life [5]: 3 min; IC50 [6]: 616 nM; Activity (Mus musculus [8]): 43.2%; IC50 [9]: 264 nM; half-life [10]: 50 min; IC50 [11]: 138 nM
CN(C)CCC(c1ccc2cc(F)ccc2c1)n1ncnn1 (racemic)	12	7	74.1	61	–	half-life [5]: 3 min; half-life [10]: > 60 min
CNCCC(c1ccc2ccccc2c1)n1ncnn1 (racemic)	84	10	–	78	90.4	half-life [5]: 12 min; IC50 [6]: 1240 nM; IC50 [9]: 13.3 nM; half-life [10]: 49 min; IC50 [11]: 32 nM
CNCCC(c1ccc2ccccc2c1)n1nnc(-c2ccccc2)n1 (racemic)	–	–	–	–	98.4	Activity (Mus musculus [8]): 5.5%
CNCCC(c1ccc2cc(F)ccc2c1)n1ncnn1 (racemic)	25	6	80.1	59	–	half-life [5]: 29 min; half-life [10]: > 60 min
CNCCC(c1ccc2cc(F)ccc2c1)n1nnc(C)n1 (racemic)	39	10	81.3	58	–	half-life [5]: 27 min; half-life [10]: > 60 min
CN(C)CCC(c1ccc(Cl)c(Cl)c1)n1ncnn1 (racemic)	37	58	–	27	72	half-life [5]: 3 min; IC50 [6]: 78 nM; IC50 [9]: 234 nM; half-life [10]: 55 min; IC50 [11]: 279 nM
CNCCC(c1ccc(Cl)c(Cl)c1)n1ncnn1 (racemic)	56	48	–	35	86	half-life [5]: > 60 min; IC50 [6]: 116 nM; IC50 [9]: 69 nM; half-life [10]: > 60 min; IC50 [11]: 181 nM
CN(C)CCC(c1ccc(Cl)c(Cl)c1)n1nccn1 (racemic)	–	–	–	–	69.9	–
CN(C)CCC(c1ccc(Cl)cc1)n1ncnn1 (racemic)	–	–	–	–	32.4	–
CN(C)CCC(c1ccc(Cl)cc1Cl)n1ncnn1 (racemic)	–	–	-0.2	–	–	–
CN(C)CCC(c1ccc(F)c(F)c1)n1ncnn1 (racemic)	–	–	–	–	25.3	–
CN(C)CCC(c1ccc(OCc2ccccc2)cc1)n1ncnn1 (racemic)	–	–	9.5	–	–	–
CN(C)CCC(c1ccc2cc(Cl)ccc2c1)n1ncnn1 (racemic)	32	18	–	46	54.3	–
CN(C)CCC(c1ccc2ccccc2c1)n1nnc(-c2ccccc2)n1 (racemic)	–	–	–	–	92.6	–
CN(C)CCC(c1cccc(Cl)c1)n1ncnn1 (racemic)	–	–	-5.6	–	–	–
CNCCC(c1ccc(Br)cc1)n1ncnn1 (racemic)	–	–	10.7	–	–	–
CNCCC(c1ccc(C(F)(F)F)cc1)n1ncnn1 (racemic)	–	–	15.3	–	–	–
CNCCC(c1ccc(Cl)c(Cl)c1)n1nnc(C)n1 (racemic)	–	–	–	–	86	–
CNCCC(c1ccc(Cl)c(Cl)c1Cl)n1ncnn1 (racemic)	–	–	39.1	–	–	–

SMILES	inhibition [1] [%]	inhibition [2] [%]	inhibition [3] [%]	inhibition [4] [%]	inhibition [7] [%]	also measured
CNCCC(c1ccc(Cl)cc1)n1ncnn1 (racemic)	–	–	–	–	41.1	–
CNCCC(c1ccc(OC(F)(F)F)cc1)n1ncnn1 (racemic)	–	–	3.1	–	–	–
CNCCC(c1ccc(Oc2ccccc2)cc1)n1ncnn1 (racemic)	–	–	-1.7	–	–	–
CNCCC(c1ccc2cc(C)ccc2c1)n1ncnn1 (racemic)	55	3	–	93	93.3	–
CNCCC(c1ccc2cc(Cl)ccc2c1)n1ncnn1 (racemic)	20	–	–	-4	52.1	–
CNCCC(c1ccc2cc(OC)ccc2c1)n1ncnn1 (racemic)	70	4	81.2	88	–	–
CNCCC(c1ccc2cc(OC)ccc2c1)n1nnc(C)n1 (racemic)	84	3	80.2	82	–	–
CNCCC(c1ccc2ccccc2c1)n1nnc(C)n1 (racemic)	–	–	–	–	93.6	–
CNCCC(c1cccc2ccccc12)n1ncnn1 (racemic)	–	–	–	–	51.6	–
CNCCC(c1ccccc1Cl)n1nnc(C)n1 (racemic)	–	–	5.9	–	–	–
COc1ccc(C(CCN(C)C)n2ncnn2)cc1Cl (racemic)	–	–	–	–	39.9	–
COc1ccc(C(CCN(C)C)n2ncnn2)cc1OC (racemic)	–	–	12.9	–	–	–
COc1ccc2cc(C(CCN(C)C)n3ncnn3)ccc2c1 (racemic)	39	36	33.6	44	–	–
Cc1ccc(C(CCN(C)C)n2ncnn2)cc1C (racemic)	–	–	–	–	49.2	–
Cc1ccc2cc(C(CCN(C)C)n3ncnn3)ccc2c1 (racemic)	–	–	–	–	87.7	–
Cc1nnn(C(CCN(C)C)c2ccc(C(C)(C)C)cc2)n1 (racemic)	–	–	-3	–	–	–
Cc1nnn(C(CCN(C)C)c2ccc(Cl)c(Cl)c2)n1 (racemic)	–	–	–	–	69.4	–
Cc1nnn(C(CCN(C)C)c2ccc3cc(F)ccc3c2)n1 (racemic)	10	6	67.5	61	–	–
Cc1nnn(C(CCN(C)C)c2ccc3ccccc3c2)n1 (racemic)	–	–	–	–	85	–
Clc1ccc([C@]23CNC[C@H]2C3)cc1Cl [AMITIFADINE]	–	–	–	–	–	Activity (Mus musculus [12]): 33.2%; Activity (Mus musculus [13]): 54%; inhibition in vivo at 30 mg/kg (Mus musculus [14]): 99.1%; minimal effective dose (Mus musculus [15]): 5 mg/kg; Activity (Mus musculus [16]): 18%; Activity (Mus musculus [17]): 131%; minimal effective dose (Mus musculus [18]): 30 mg/kg; Activity (Mus musculus [19]): 148%; Activity (Mus musculus [20]): 150%; ED50 (Mus musculus [21]): 30.1 mg/kg; minimal effective dose (Mus musculus [21]): 50 mg/kg; inhibition in vivo at 30 mg/kg (Mus musculus [22]): 93.7%
CNCCC(Oc1ccc(C(F)(F)F)cc1)c1ccccc1 (stereo not drawn) [FLUOXETINE]	–	–	–	–	–	minimal effective dose (Mus musculus [18]): 3 mg/kg; minimal effective dose (Mus musculus [21]): 50 mg/kg; inhibition in vivo at 10 mg/kg (Mus musculus [23]): 60.3%
COc1ccc(C(CN(C)C)C2(O)CCCCC2)cc1 (stereo not drawn) [VENLAFAXINE]	–	–	–	–	–	Activity (Mus musculus [24]): 129%; inhibition in vivo at 30 mg/kg (Mus musculus [14]): 82.3%; minimal effective dose (Mus musculus [15]): 7 mg/kg; Activity (Mus musculus [8]): 35.2%; Activity (Mus musculus [17]): 139%; minimal effective dose (Mus musculus [18]): 10 mg/kg; Activity (Mus musculus [20]): 119%; ED50 (Mus musculus [21]): 38.4 mg/kg; minimal effective dose (Mus musculus [21]): 30 mg/kg; inhibition in vivo at 30 mg/kg (Mus musculus [22]): 70.2%; Activity (Mus musculus [25]): 56.3%
